Values after ≈ are worked out from the molar mass of the structure shown.

This experiment concerns Mycobacterium tuberculosis. Put plainly: Antibacterial activity against multidrug-resistant Mycobacterium tuberculosis by agar dilution method. It is filed as functional. In outline: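 Agar dilution in Middlebrook 7H11 agar supplemented with OADC, following an approach similar to NCCLS guidance. MIC determined in duplicate.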
In general terms: Agar dilution tests growth on a series of plates holding different concentrations.
For `CN1CCN(c2cc3c(cc2[N+](=O)[O-])c(=O)c(C(=O)O)cn3C2CC2)CC1c1ccccc1` (stereo not given), inhibition of growth (MIC) required 0.2 µM (≈ 0.0897 µg/mL).
To `O=C(O)c1cn(C2CC2)c2cc(N3CCN(C(=O)C4COc5ccccc5O4)CC3)c([N+](=O)[O-])cc2c1=O` (stereo not given) belongs 6.01 µM (≈ 3.13 µg/mL).
Regarding `CCN(CC)C(=O)C1CCCN(c2cc3c(cc2[N+](=O)[O-])c(=O)c(C(=O)O)cn3C2CC2)C1` (stereo not given), the MIC (in general, the lowest concentration found to suppress growth) came to 3.42 µM (≈ 1.56 µg/mL).
The molecule `COc1c(N2CCNC(C)C2)c(F)cc2c(=O)c(C(=O)O)cn(C3CC3)c12` (stereo not given) [GATIFLOXACIN] registered an MIC of 8.34 µM (≈ 3.13 µg/mL).
As for `O=C(O)c1cn(C2CC2)c2cc(N3CCC(N4CCCCC4)CC3)c([N+](=O)[O-])cc2c1=O`, the figure is 0.43 µM (≈ 0.189 µg/mL).
To `CC1CN(c2cc3c(cc2[N+](=O)[O-])c(=O)c(C(=O)O)cn3-c2ccc(F)cc2)CC(C)O1` (stereo not given) belongs 1.77 µM (≈ 0.781 µg/mL).
To `NNC(=O)c1ccncc1` [ISONIAZID] belongs 45.6 µM (≈ 6.25 µg/mL); to `O=C(O)c1cn(-c2ccc(F)cc2)c2cc(N3CCN(Cc4ccc5c(c4)OCO5)CC3)c([N+](=O)[O-])cc2c1=O`, 0.71 µM (≈ 0.388 µg/mL).
Molecule `O=C(O)c1cn(C2CC2)c2cc(N3CCN(C(=O)c4ccco4)CC3)c([N+](=O)[O-])cc2c1=O` gave an MIC of 0.34 µM (≈ 0.154 µg/mL).
For the molecule `CC(C)(C)n1cc(C(=O)O)c(=O)c2cc([N+](=O)[O-])c(N3CCN(Cc4ccc5c(c4)OCO5)CC3)cc21`, the MIC amounted to 1.53 µM (≈ 0.778 µg/mL).
To `O=C(O)c1cn2c(n1)CN(c1cc3c(cc1[N+](=O)[O-])c(=O)c(C(=O)O)cn3C1CC1)CC2` belongs 0.43 µM (≈ 0.189 µg/mL); to `CC(C)(C)NC(=O)C1c2ccccc2CCN1c1cc2c(cc1[N+](=O)[O-])c(=O)c(C(=O)O)cn2C1CC1` (stereo not given), 1.55 µM (≈ 0.782 µg/mL); to `Cc1onc(-c2c(F)cccc2F)c1C(=O)N1CCN(c2cc3c(cc2[N+](=O)[O-])c(=O)c(C(=O)O)cn3C(C)(C)C)CC1`, 0.65 µM (≈ 0.387 µg/mL).
Molecule `O=C(O)c1cn(C2CC2)c2cc(N3CCC4(CC3)OCCO4)c([N+](=O)[O-])cc2c1=O` returned an MIC of 1.88 µM (≈ 0.781 µg/mL).
To `O=C(O)c1cn(C2CC2)c2cc(N3CCC(O)(c4ccc(Cl)cc4)CC3)c([N+](=O)[O-])cc2c1=O` belongs 0.39 µM (≈ 0.189 µg/mL).
As for `O=C(O)c1cn(C2CC2)c2cc(N3CCC(n4c(=O)[nH]c5cc(Cl)ccc54)CC3)c([N+](=O)[O-])cc2c1=O`, the figure is 2.97 µM (≈ 1.56 µg/mL); as for `CC1CN(c2cc3c(cc2[N+](=O)[O-])c(=O)c(C(=O)O)cn3C2CC2)CC(C)O1` (stereo not given), 4.03 µM (≈ 1.56 µg/mL).
As for `O=C(O)c1cn(-c2ccc(F)cc2)c2cc(N3CCN(C(=O)C4COc5ccccc5O4)CC3)c([N+](=O)[O-])cc2c1=O` (stereo not given), the figure is 0.68 µM (≈ 0.391 µg/mL).
The molecule `Cc1onc(-c2c(F)cccc2F)c1C(=O)N1CCN(c2cc3c(cc2[N+](=O)[O-])c(=O)c(C(=O)O)cn3C2CC2)CC1` showed a minimal inhibitory concentration (MIC) of 2.69 µM (≈ 1.56 µg/mL).
To `O=C(O)c1cn(C2CC2)c2cc(N3CCN(Cc4ccc5c(c4)OCO5)CC3)c([N+](=O)[O-])cc2c1=O` belongs 0.16 µM (≈ 0.0788 µg/mL).

The values above are taken from ChEMBL document CHEMBL1152865, “Synthesis and antimycobacterial activities of novel 6-nitroquinolone-3-carboxylic acids” (Eur J Med Chem, 2009).
